Source: PMC4183726 (Journal of biomolecular screening, 2014)
Structures can show the parent of a compound that is named as a salt. Where two headings read alike, the source gives them in different places.

Key:
MBD2-MBD [1] = target: T1, MBD2-MBD (Homo sapiens, UniProt Q9UBB5); conditions: read-out: EC50 of MBD2-MBD binding to DNA; FP assay
Procedure, shortened: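 His-tagged MBD2-MBD expressed in E. coli BL21 DE3 and purified by Ni-NTA and gel filtration. Protein dilution series in 10 mM Tris-HCl pH 7.4, 125 mM NaCl, 4% glycerol, 1 mM MgCl2, 0.5 mM EDTA, 0.5 mM DTT, 0.2% Tween-20. Added 10nM FAM-labelled hairpin oligo (CpG-methylated or unmethylated; annealed at 95°C, then ice). 1 h at 4°C with shaking, quadruplicate. Ex 470/em 525 nm; anisotropy plotted against protein concentration and curve-fitted.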

SP-1 = SP-1 (Homo sapiens, UniProt P08047); experiment: TR-FRET counter screen with transcription factor SP-1 binding to DNA; conditions: for inhibition of SP-1 binding to DNA (in words): TR-FRET counter screen, dose response
MBD2-MBD [2] = target: T1, MBD2-MBD; experiment: TR-FRET binding curves of MBD2-MBD to methylated and unmethylated DNA; conditions: read-out: EC50 of MBD2-MBD binding to DNA; TR-FRET assay
Procedure, shortened: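 His-tagged MBD2-MBD (25nM; E. coli-expressed, Ni-NTA and gel-filtration purified) in the FP binding buffer. FAM-labelled methylated or unmethylated hairpin oligo added as a dilution series, with 5 nM Tb-anti-His antibody. 1 h at 4°C with shaking. Ex 332 nm; emission 485 and 515 nm read after a 50 µsec delay over 400 µsec. No-protein 515/485 ratio subtracted; plotted against total DNA concentration and curve-fitted.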

MBD2-MBD [3] = target: T1, MBD2-MBD; experiment: TR-FRET dose-response; format: binding; conditions: for dose-response for inhibition of MBD2-MBD binding to methylated DNA (in words): TR-FRET, dose range tested up to 20 µM
MBD2-MBD [4] = target: MBD2-MBD (UniProt Q9UBB5 145-213); experiment: fluorescence polarization
Chain of MBD2-MBD (UniProt Q9UBB5 145-213) (Q9UBB5 145-213): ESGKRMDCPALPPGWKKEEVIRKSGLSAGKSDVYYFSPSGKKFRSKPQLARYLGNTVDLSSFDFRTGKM

Chain of SP-1 (P08047 whole entry): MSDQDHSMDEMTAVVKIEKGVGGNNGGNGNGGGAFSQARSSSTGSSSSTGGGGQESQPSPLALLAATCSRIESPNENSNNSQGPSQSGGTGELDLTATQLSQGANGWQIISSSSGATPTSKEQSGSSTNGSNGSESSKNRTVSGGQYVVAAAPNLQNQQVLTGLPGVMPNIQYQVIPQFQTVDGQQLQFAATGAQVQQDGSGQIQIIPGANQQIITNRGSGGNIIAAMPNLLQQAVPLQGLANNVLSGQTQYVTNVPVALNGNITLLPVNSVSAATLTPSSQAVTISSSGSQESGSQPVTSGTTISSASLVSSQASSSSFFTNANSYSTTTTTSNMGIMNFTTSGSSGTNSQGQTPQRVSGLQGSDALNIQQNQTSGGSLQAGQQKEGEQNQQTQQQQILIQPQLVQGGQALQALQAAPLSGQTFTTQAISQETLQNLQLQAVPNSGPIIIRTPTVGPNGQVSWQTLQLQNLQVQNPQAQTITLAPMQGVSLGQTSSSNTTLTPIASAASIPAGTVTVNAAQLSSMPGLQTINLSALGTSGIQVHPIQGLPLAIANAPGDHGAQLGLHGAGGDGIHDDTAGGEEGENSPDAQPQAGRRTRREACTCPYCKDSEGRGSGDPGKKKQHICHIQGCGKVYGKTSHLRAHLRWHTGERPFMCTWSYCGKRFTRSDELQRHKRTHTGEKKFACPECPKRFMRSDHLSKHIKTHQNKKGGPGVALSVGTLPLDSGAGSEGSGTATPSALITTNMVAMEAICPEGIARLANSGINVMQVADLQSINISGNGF
T1 sequence (Q9UBB5 145-213 limits assumed): as the sequence (Q9UBB5 145-213) above

Molecule	dose-response for inhibition of MBD2-MBD binding to methylated DNA (in words) (MBD2-MBD [3])	inhibition of SP-1 binding to DNA (in words) (SP-1)	IC50 (MBD2-MBD [3]) [µM]	other results
unmethylated DNA: FAM-labeled hairpin oligonucleotide 5′-ATGCTCGTAGCACTTTTGTGCTACGAGCAT-3′ (unmethylated) (DNA, backbone not given here; FAM label, hairpin)	–	–	–	EC50 (MBD2-MBD [1]): > 1 µM; EC50 (SP-1; read-out: EC50 of SP-1 binding to DNA, TR-FRET assay, binding curve): 0.022 µM; EC50 (MBD2-MBD [2]): > 1 µM
NC(Cc1cc(O)c(O)cc1O)C(=O)O (racemic) [6-Hydroxy-DL-DOPA]	failed to show appreciable inhibition	–	–	–
O=C(O)C1=CC(=C(c2ccc(O)c(C(=O)O)c2)c2ccc(O)c(C(=O)O)c2)C=CC1=O [Aurintricarboxylic acid]	showed a sigmoidal dose-response	prevented binding of SP1 to DNA with similar potency	0.0027	–
CC(=O)[C@]1(O)Cc2c(O)c3c(c(O)c2[C@@H](O[C@H]2C[C@H](N)[C@H](O)[C@H](C)O2)C1)C(=O)c1ccccc1C3=O [Idarubicin]	showed a sigmoidal dose-response	prevented binding of SP1 to DNA with similar potency	0.196	IC50 (SP-1): 0.58 µM
O=C1c2c(O)ccc(O)c2C(=O)c2c(NCCNCCO)ccc(NCCNCCO)c21 [Mitoxantrone]	showed a sigmoidal dose-response	prevented binding of SP1 to DNA with similar potency	0.094	IC50 (SP-1): 0.314 µM
CN(N=O)c1ccc(O)c(O)c1 [Me-3,4-dephostatin]	failed to show appreciable inhibition	–	–	–
CN(N=O)c1cc(O)ccc1O [Dephostatin]	failed to show appreciable inhibition	–	–	–
CCN(CC)CCOCCOC(=O)C1(c2ccccc2)CCCC1 [Carbetapentane citrate]	failed to show appreciable inhibition	–	–	–
N[C@H](C(=O)O)[C@H]1C[C@@H]1C(=O)O [(2S,1S,2S)-2-(carboxycyclopropyl)glycine]	failed to show appreciable inhibition	–	–	–
ATGCTCGTAGCACTTTTGTGCTACGAGCAT (structured_DNA, 5-methyl-C at C6 and C24 (printed Cme)) [methylated hairpin FAM]	–	–	–	apparent K (half saturation) (MBD2-MBD [4]): 42.7 nM
